DDE Tn7 FP inh: disrupts Tn7 cyclic peptide binding to fibrin D-Dimer-E complex; FP displacement of FITC-Tn7 peptide from fibrin DD(E); 0% = median of compound wells per plate; inhibition, % at 8.3 µM; 370,000 compounds, 0.13% hits; AID 720508;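 active = inhibition above the mean of compounds falling within the control limits plus 3 SD of them, cut at about 14% in these data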;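 also: 0% = plate median of compound wells and 100% = 10 µM Aha-Tn7 peptide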
Target sequence (P02675 whole entry, looked up): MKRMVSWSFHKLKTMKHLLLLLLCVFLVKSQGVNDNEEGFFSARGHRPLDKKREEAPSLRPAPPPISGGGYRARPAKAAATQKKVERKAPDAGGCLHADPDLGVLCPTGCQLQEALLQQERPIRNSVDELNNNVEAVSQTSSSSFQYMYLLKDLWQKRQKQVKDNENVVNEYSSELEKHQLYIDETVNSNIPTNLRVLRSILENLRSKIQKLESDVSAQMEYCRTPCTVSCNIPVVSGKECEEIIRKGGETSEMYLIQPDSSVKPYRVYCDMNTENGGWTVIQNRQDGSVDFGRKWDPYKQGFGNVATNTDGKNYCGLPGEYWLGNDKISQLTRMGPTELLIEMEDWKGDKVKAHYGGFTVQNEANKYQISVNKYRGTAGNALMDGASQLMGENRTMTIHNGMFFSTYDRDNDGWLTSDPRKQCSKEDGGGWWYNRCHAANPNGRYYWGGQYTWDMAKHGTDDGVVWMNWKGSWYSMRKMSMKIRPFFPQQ
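Assay system: Human fibrin DD(E) protein | Medium: Tris buffer with calcium and detergent, pH 7.8 | Reagent: 0.1 µM fluorescent Tn7 | Compound dosing: Single point at 8.3 µM | Times: 10 min preincubation, 3 h with tracer, room temperature | Detection: Fluorescence polarization of the labelled Tn7 tracer | Controls: Aha-Tn7 high control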
GRK2 aptamer HTS: human GRK2 inhibition via aptamer displacement; AID 488847; 330,000 compounds, 0.59% hits; inhibition of aptamer binding, % at 10 µM; bead flow cytometry, FAM-aptamer displacement from GRK2;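 active = inhibition of aptamer binding above 40%, roughly 3 SD of noise, on plates passing a quality check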;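 also: median bead fluorescence of bound FAM aptamer so fluorescent compounds give negative values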
ARNT TACC3 PPI: disruptors of human ARNT/TACC3 interaction | 390,000 compounds, 0.66% hits | AlphaScreen His-ARNT PAS-B/GST-TACC3 binding, luminescence; TACC3 fragment carries E629A point mutation | AID 623870 | Q9Y6A5 | inhibition, % at 9.99 µM;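 active = mean inhibition of replicates at least 50% and at least half of replicates each reaching 50%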;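 also: 0% = complete ARNT plus TACC3 wells and 100% = ARNT alone without TACC3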
CAL PDZ FP-1: human CAL PDZ-peptide interaction inhibition; purified CAL PDZ, TMR-peptide fluorescence polarization, 1 h; 330,000 compounds, 0.02% hits; inhibition, % at 20 µM; AID 504414; Q9HD26;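 active = highest replicate inhibition of at least 40%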;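 also: plate controls were DMSO neutral control wells for no effect and unlabeled competitor peptide control wells for full effect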
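Material: tagged CAL PDZ domain; buffer or medium: 25 mM sodium phosphate pH 7.4, 150 mM NaCl, TCEP, IgG, Thesit; compound dosing: single point, 20 µM; schedule: 1 h incubation at room temperature before polarization reading; measured by: FP readout, S and P plane fluorescence; read-out basis: percent inhibition from loss of millipolarization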
DDE Tn6 FP inh: DD(E)-Tn6 binding inhibition, primary FP screen; 370,000 compounds, 0.21% hits; Fibrin DD(E) TRITC-Tn6 fluorescence polarization displacement; inhibition, % at 8.3 µM; AID 720509;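 active = inhibition above a per-campaign cutoff: mean of compounds within control limits plus 3 SD, cut at about 15% in these data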;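 also: 0% = median of all compound wells on the plate and 100% = blocking peptide control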
CAL PDZ FP-2: CAL PDZ (human) peptide binding inhibition. inhibition, % at 24.9 µM. Q9HD26. 300,000 compounds, 0.92% hits. purified CAL PDZ, TMR-peptide fluorescence polarization, 1 h;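 active = mean inhibition of at least 30% with at least half of replicates also reaching 30%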;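 also: 0% = DMSO neutral control and 100% = excess unlabeled competitor peptide PRC23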
DDE Tn6 FP ctr: counter-screen for inhibitors of Tn6 peptide binding to fibrin DD(E). inhibition, % at 8.3 µM. TRITC-Tn6 fluorescence polarization displacement; 0% = median of compound wells, not DMSO. 680 compounds, 2% hits. AID 720621. shares compounds with DDE Tn6 FP inh;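 active = inhibition above the mean of test compounds lying between the control limits plus 3 SD of those, cut at about 14% in these data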;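 also: 0% = median of compound wells and 100% = wells with Aha-Tn7 blocking peptide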
Tn6 DDE conf: confirmation of inhibitors of Tn6 binding to human fibrin DD(E). inhibition, % at 8.3 µM. FP displacement of TRITC-Tn6 peptide from DD(E); 0% = per-plate median of test wells. shares compounds with DDE Tn6 FP inh. 680 compounds, 10% hits. AID 720631;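 active = inhibition above the mean of compounds lying within the control limits plus 3 SD, cut at about 16% in these data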;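 also: 100% = high control wells holding a competing inhibitor peptide at 10 µM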
Starred values were filed as active, the others as inactive; nt = no result given. A selection: hits, their analogues and other compounds. The true share with any hit is near 1.8%.

SMILES	DDE Tn7 FP inh	GRK2 aptamer HTS	ARNT TACC3 PPI	CAL PDZ FP-1	DDE Tn6 FP inh	CAL PDZ FP-2	DDE Tn6 FP ctr	Tn6 DDE conf
C[C@H]1CN([C@@H](C)CO)C(=O)c2cccc(NC(=O)c3cnccn3)c2O[C@H]1CN(C)Cc1ccc(C(=O)O)cc1	nt	nt	-3	nt	nt	nt	nt	nt
NC(N)=NS(=O)(=O)c1ccc(NC(=S)NC(=O)/C=C/c2cccs2)cc1	7	0	-3	-1	51*	-4	-8	-8
Cc1ccccc1C(=O)Nc1ccc(-c2nc3ccc(C(=O)c4ccccc4)cc3[nH]2)cc1	-2	2	0	-6	38*	-4	14*	22*
COc1ccc(S(=O)(=O)Nc2ccc3c(c2)C(=O)N([C@@H](C)CO)C[C@@H](C)[C@H](CN(C)S(=O)(=O)c2ccc(C)cc2)OCCCC[C@H](C)O3)cc1	nt	nt	-1	nt	nt	nt	nt	nt
COc1ccc(C=NNC(=O)c2cc(-c3ccc(C)c(C)c3)n[nH]2)cc1OCc1ccccc1	-6	nt	nt	nt	16*	nt	2	2
C=CCOC(=O)C1=C(C)NC(C)=C(C(=O)OCC=C)C1c1ccco1	2	3	0	-1	5	1	nt	nt
O=C(NC[C@H]1[C@@H](c2ccccc2)[C@@H](CO)N1CC1CCCC1)c1ccccc1	nt	nt	0	nt	nt	nt	nt	nt
CCN(CC)C(=O)COc1coc(CN2CCN(c3ccc(F)cc3)CC2)cc1=O	-4	4	-5	-1	0	-4	nt	nt
CC1(C)CCN2CCC(C)(C)c3c(O)ccc1c32	8	0	13	-1	30*	-9	2	4
COc1cccc(S(=O)(=O)Nc2ccc3c(c2)OC[C@H](C)N(C(=O)Cc2cccnc2)C[C@@H](C)[C@@H](OC)CN(C)C3=O)c1	nt	nt	-12	nt	nt	nt	nt	nt
COc1ccc(NC(=O)CSCC(=O)Nc2sccc2C#N)cc1	6	3	nt	-1	16*	-2	1	6
C=C(C)C(=O)N1CC2(CC(c3cccc(NC(=O)CC(c4ccccc4)c4ccccc4)c3)=NO2)C[C@H]1C(N)=O (stereo partly drawn)	4	6	-3	-1	15*	-5	2	2
CCC(=O)N(C)C[C@@H]1Oc2cc(-c3ccc(C)cc3)ccc2S(=O)(=O)N([C@@H](C)CO)C[C@@H]1C	nt	nt	1	nt	nt	nt	nt	nt
C/C(=C\C(=O)c1cccnc1)Nc1ccc(O)cc1	11	3	-5	1	44*	1	6	-2
C[C@@H]1CCCCO[C@@H](CN(C)Cc2ccc(C(F)(F)F)cc2)[C@@H](C)CN([C@@H](C)CO)C(=O)c2cc(NC(=O)C3CCCCC3)ccc2O1	nt	nt	5	nt	nt	nt	nt	nt
O=C(O)CCC(=O)OCCN(Cc1ccc(Oc2ccc([N+](=O)[O-])cc2)cc1)C(=O)C(Cl)Cl	3	nt	3	0	-5	-4	nt	nt
CCCCC[C@@H](O)c1cc2ccccc2c(=O)o1	4	0	-1	-1	16*	-8	0	-3
Cc1ccc(S(=O)(=O)N(C)C)cc1NC(=O)c1cccs1	-1	3	-5	0	17*	0	-2	-5
O=C1N=C(N2CCN(c3ccccc3)CC2)S/C1=C/c1ccco1	3	3	16	0	17*	-4	9	2
CC(=O)OCC(=O)[C@@]1(O)CC[C@H]2[C@@H]3CCC4=CC(=O)CC[C@]4(C)[C@H]3[C@@H](O)C[C@@]21C	4	0	-3	0	-2	-4	nt	nt
O=C(COC(=O)C1CC(=O)N(C2CCCCC2)C1)c1ccc(F)cc1 (stereo not drawn)	0	0	-4	0	-5	-3	nt	nt
CC(=O)N(C)C[C@@H]1Oc2cc(C#CC3CCCC3)ccc2S(=O)(=O)N([C@H](C)CO)C[C@H]1C	nt	nt	2	nt	nt	nt	nt	nt
Cc1cc(-c2nnn(CCCOC(C)(C)C)c2C)ccc1-c1cn(CCCOC(C)(C)C)nn1	-4	nt	nt	nt	17*	nt	5	6
O=C(CCNS(=O)(=O)c1ccccc1)OCc1ccc([N+](=O)[O-])cc1	3	nt	nt	nt	-4	nt	nt	nt
COC(=O)[C@]12C[C@H](CC(=O)NCc3ccc(OC)c(OC)c3)C(=O)N(CCc3ccc(OC)c(OC)c3)C1=C[C@H](COCc1ccccc1)O[C@@H]2C	2	nt	nt	nt	15*	nt	-5	-10
SMILES	DDE Tn7 FP inh	GRK2 aptamer HTS	ARNT TACC3 PPI	CAL PDZ FP-1	DDE Tn6 FP inh	CAL PDZ FP-2	DDE Tn6 FP ctr	Tn6 DDE conf
CN1C(=O)c2cc(NC(=O)Nc3ccc(F)c(F)c3)ccc2OC[C@H]2O[C@@H](CC(=O)O)CC[C@H]21	1	nt	nt	nt	-10	nt	nt	nt
CN(C)C(=O)c1cccc(-c2cnc3c(NC=O)cc(-c4ccccc4N(C)C)cn23)c1	-8	nt	nt	nt	31*	nt	3	-5
C[C@H]1CN([C@@H](C)CO)C(=O)c2cccc(NC(=O)c3ccncc3)c2O[C@@H]1CN(C)Cc1ccc(-c2ccccc2)cc1	nt	nt	-2	nt	nt	nt	nt	nt
O=C(Cn1nnc(-c2ccccc2F)n1)Nc1ccc(F)cc1F	3	nt	nt	nt	16*	nt	-3	-4
C[C@@H](O)C#Cc1ccc([C@H]2[C@@H](CO)N3CCCCN(CC4CCOCC4)C[C@@H]23)cc1	nt	nt	-2	nt	nt	nt	nt	nt
O=C1c2ccccc2CCC12N=NCC2c1ccc(Cl)cc1 (stereo not drawn)	1	4	nt	-3	17*	-1	-5	-11
CC(=O)Nc1nc2c(F)cccc2s1	2	0	-2	0	-4	0	nt	nt
O=C(Nc1cccc(F)c1)c1ccc(-n2cncn2)c2ccoc12	2	nt	nt	nt	16*	nt	8	-6
Cc1ccc(C)c(NC(=O)C(c2ccccc2)N2CCOCC2)c1 (stereo not drawn)	0	0	-1	-2	1	-3	nt	nt
COc1ccc(C2/C(=C(/O)c3cnn(-c4ccccc4)c3C)C(=O)C(=O)N2CCN(C)C)cc1OC (stereo not drawn)	-7	nt	4	2	-6	-2	nt	nt
O=S(=O)(NC1CCN(Cc2ccc(OCCO)cc2)CC1)c1cc(Cl)ccc1Cl	nt	nt	8	nt	nt	nt	nt	nt
CCOC(=O)CCC(=O)N(CCN(C(=O)CCC(=O)OCC)c1ccccc1)c1ccccc1	1	0	3	0	-3	4	nt	nt
COc1ccc(CNS(=O)(=O)c2ccc3c(c2)C(C)(C)C(=O)N3C)cc1	-5	2	1	-1	9	-4	nt	nt
CCC(C)(C)C1CCc2c(sc(N)c2C(N)=O)C1 (stereo not drawn)	7	5	-4	0	17*	0	-3	-10

High-throughput results from PubChem BioAssay.
